Data from ChEMBL document CHEMBL2331458, “Examination of the mode of action of the almiramide family of natural products against the kinetoplastid parasite Trypanosoma brucei” (J Nat Prod, 2013).
Active and inactive are the calls of the source. No cut-off for these calls is given here. Starred links: 1 amine or outer side, 2 acyl side, 3 side chain; linkers in the order of their positions; H or OH if unused. Non-standard residues stand in square brackets, D forms with d. Residues, ends and D or L forms follow the SMILES beside them. *: point of attachment. NH(CH2CH2O)2CH2CH2NHBiotin = O=C(CCCC[C@@H]1SC[C@@H]2NC(=O)N[C@@H]21)NCCOCCOCCN*; Octanoyl(2R-Me,7,8-dehydro) = C=CCCCC[C@@H](C)C(=O)*; Oct7ynoyl(2R-Me) = C#CCCCC[C@@H](C)C(=O)*; X2 = CN(C)c1ccc2c(CC(=O)*)cc(=O)oc2c1; NMeAEEA = CN(CCOCCOCC(=O)[*:2])[*:1]; Ethylenediamine = C(CN[*:2])N[*:1]; NMeF = CN[C@@H](Cc1ccccc1)C(=O)O; X4 = CC(=O)CCCC[C@@H](C)C(=O)*; Oct(7)enoyl = C=CCCCCCC(=O)*; Oct(7)ynoyl = C#CCCCCCC(=O)*; NMeV = CN[C@H](C(=O)O)C(C)C; Hept6ynoyl = C#CCCCCC(=O)*; X5 = COC(=O)CCCCCCCCN(C)*; NMeA = CN[C@@H](C)C(=O)O; X6 = COC(=O)COCCOCCN(C)*; X3 = C=CCCCCC(=O)*

Tests used:
[1] = Drug uptake in 120 hrs post fertilized zebrafish embryo intestinal tract at 1 to 270 uM after 3 hrs by confocal microscopic analysis; type: ADME, Danio rerio; conditions: in vivo
Method in brief: (§1)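 Zebrafish embryos at 48 and 120 h post fertilization were incubated with fluorescent probe or fluorophore control in methylene blue-free egg water at 270, 90, 30 and 0 µM, three embryos per treatment. Localization was imaged by confocal microscopy after 3 h.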

[2] = Drug uptake in neomycin-untreated zebrafish embryo neuromast at 250 uM after 3 hrs by confocal microscopic analysis; type: ADME, tissue-based, Danio rerio; conditions: in vivo
Method in brief: (§2)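 Zebrafish embryos were pretreated 1 h with neomycin 500 µM or with medium only. Both groups were then exposed to fluorescent probe (250 µM), fluorophore control (250 µM) or no compound for 3 h, and localization was imaged by confocal microscopy.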

Danio rerio [3] = organism: Danio rerio; test: Drug uptake in 48 hrs post fertilized zebrafish embryo lateral line at 1 to 270 uM after 3 hrs by confocal microscopic analysis; type: ADME, organism-based; conditions: in vivo; method in brief: as §1
[4] = system: Trypanosoma brucei brucei; test: Antiparasitic activity against Trypanosoma brucei brucei 427-221 assessed as growth inhibition up to 50 uM after 48 hrs by cellTiter-Glo assay; type: functional, organism-based
Method in brief: (§3)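 T. b. brucei 427-221 was grown at 37 °C and 5% CO2 in HMI-9 with 10% FBS, 10% Serum Plus and penicillin/streptomycin, then seeded at 2×10^4/mL. Compounds were serially diluted in DMSO (1% final) and exposed for 48 h. Viability was read by CellTiter-Glo ATP luminescence. Percent inhibition was normalized to thimerosal (2 µM final) and DMSO controls, and IC50 was derived by curve fitting.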

[5] = Cytotoxicity against african green monkey Vero cells; type: cell-based; conditions: chlorocebus sabaeus, read-out: LD50 (the source's name)
[6] = system: Trypanosoma brucei brucei; test: Antiparasitic activity against Trypanosoma brucei brucei 427-221 assessed as growth inhibition after 48 hrs by cellTiter-Glo assay; type: functional, organism-based; conditions: 427-221, 48 h; method in brief: as §3
[7] = Selectivity index, ratio of LD50 for african green monkey Vero cells to IC50 for Trypanosoma brucei brucei 427-221; type: toxicity, cell-based; conditions: read-out: Ratio LD50/IC50
Leishmania donovani = test: Antiparasitic activity against Leishmania donovani assessed as growth inhibition; type: functional, organism-based
[8] = Toxicity in 48 hrs post fertilized zebrafish embryo assessed as survival after 24 hrs by inverted microscopic analysis; type: organism-based, Danio rerio; conditions: in vivo, read-out: MTD
Danio rerio [9] = organism: Danio rerio; test: Drug uptake in 120 hrs post fertilized zebrafish embryo lateral line at 250 to 500 uM after 3 hrs by confocal microscopic analysis; type: ADME, organism-based; conditions: in vivo
[10] = Drug uptake in neomycin-treated zebrafish embryo neuromast at 250 uM after 3 hrs by confocal microscopic analysis; type: ADME, tissue-based, Danio rerio; conditions: in vivo; method in brief: as §2
Trypanosoma brucei = test: Antiparasitic activity against Trypanosoma brucei assessed as growth inhibition; type: functional, organism-based; method in brief: as §3

Row | SMILES | CC50 [5] | IC50 [6] | selectivity ratio [7] | also measured
1 | CN(C)c1ccc2c(CC(=O)NCCNC(=O)CCc3ccccc3)cc(=O)oc2c1 | – | – | – | Drug uptake [1]: Active; Drug uptake [2]: Not Active; Drug uptake (Danio rerio [3]): Active
2 | Cc1cc(C)n2c1C=C1C=CC(CCC(=O)NCCNC(=O)CCc3ccccc3)=[N+]1[B-]2(F)F | – | – | – | Activity [4]: inactive
3 | C#CCCCCC(=O)N(C)[C@H](C(=O)N(C)[C@H](C(=O)N(C)[C@H](C(=O)N(C)[C@@H](C)C(=O)N(C)[C@@H](Cc1ccccc1)C(=O)N(C)C)C(C)C)C(C)C)C(C)C (Hept6ynoyl-[NMeV][NMeV][NMeV][NMeA][NMeF]-NMe2) | 156 µM | 1.3 µM | 120 | –
4 | C#CCCCCC(=O)N(C)[C@H](C(=O)N(C)[C@H](C(=O)N(C)[C@H](C(=O)N(C)[C@@H](C)C(=O)N(C)[C@@H](Cc1ccccc1)C(=O)O)C(C)C)C(C)C)C(C)C (Hept6ynoyl-[NMeV][NMeV][NMeV][NMeA][NMeF]-OH) | 281 µM | > 13.7 µM | – | –
5 | C#CCCCCC(=O)N(C)[C@H](C(=O)N(C)[C@H](C(=O)N(C)[C@H](C(=O)N(C)[C@@H](C)C(=O)N(C)[C@@H](Cc1ccccc1)C(=O)OC)C(C)C)C(C)C)C(C)C (Hept6ynoyl-[NMeV][NMeV][NMeV][NMeA][NMeF]-OMe) | 41.4 µM | 0.6 µM | 69 | –
6 | C=CCCCCC(=O)N(C)[C@H](C(=O)N(C)[C@H](C(=O)N(C)[C@H](C(=O)N(C)[C@@H](C)C(=O)N(C)[C@@H](Cc1ccccc1)C(=O)N(C)C)C(C)C)C(C)C)C(C)C (X3-[NMeV][NMeV][NMeV][NMeA][NMeF]-NMe2) | 93.1 µM | 0.6 µM | 160 | IC50 (Leishmania donovani): 6.7 µM
7 | C=CCCCCC(=O)N(C)[C@H](C(=O)N(C)[C@H](C(=O)N(C)[C@H](C(=O)N(C)[C@@H](C)C(=O)N(C)[C@@H](Cc1ccccc1)C(=O)O)C(C)C)C(C)C)C(C)C (X3-[NMeV][NMeV][NMeV][NMeA][NMeF]-OH) | > 70 µM | 2.6 µM | > 27 | –
8 | C=CCCCCC(=O)N(C)[C@H](C(=O)N(C)[C@H](C(=O)N(C)[C@H](C(=O)N(C)[C@@H](C)C(=O)N(C)[C@@H](Cc1ccccc1)C(=O)OC)C(C)C)C(C)C)C(C)C (X3-[NMeV][NMeV][NMeV][NMeA][NMeF]-OMe) | 24.7 µM | 0.6 µM | 41 | –
9 | C=CCCCCCC(=O)N(C)[C@H](C(=O)N(C)[C@H](C(=O)N(C)[C@H](C(=O)N(C)[C@@H](C)C(=O)N(C)[C@@H](Cc1ccccc1)C(=O)N(C)C)C(C)C)C(C)C)C(C)C ({Oct(7)enoyl}-[NMeV][NMeV][NMeV][NMeA][NMeF]-NMe2) | 23.8 µM | 0.6 µM | 40 | IC50 (Leishmania donovani): 2.7 µM
10 | C=CCCCCCC(=O)N(C)[C@H](C(=O)N(C)[C@H](C(=O)N(C)[C@H](C(=O)N(C)[C@@H](C)C(=O)N(C)[C@@H](Cc1ccccc1)C(=O)O)C(C)C)C(C)C)C(C)C ({Oct(7)enoyl}-[NMeV][NMeV][NMeV][NMeA][NMeF]-OH) | 192 µM | > 13.7 µM | – | –
11 | C=CCCCCCC(=O)N(C)[C@H](C(=O)N(C)[C@H](C(=O)N(C)[C@H](C(=O)N(C)[C@@H](C)C(=O)N(C)[C@@H](Cc1ccccc1)C(=O)OC)C(C)C)C(C)C)C(C)C ({Oct(7)enoyl}-[NMeV][NMeV][NMeV][NMeA][NMeF]-OMe) | 18.8 µM | 0.4 µM | 47 | MNTC at 24 h [8]: 168 µM
12 | C=CCCCCCC(=O)N(C)[C@H](C(=O)N(C)[C@H](C(=O)N(C)[C@H](C(=O)N(C)[C@@H](C)C(=O)N(C)[C@@H](Cc1ccccc1)C(=O)N(C)CCCCCCCCC(=O)OC)C(C)C)C(C)C)C(C)C ({Oct(7)enoyl}-[NMeV][NMeV][NMeV][NMeA][NMeF]-X5) | – | 0.7 µM | – | –
13 | C=CCCCCCC(=O)N(C)[C@H](C(=O)N(C)[C@H](C(=O)N(C)[C@H](C(=O)N(C)[C@@H](C)C(=O)N(C)[C@@H](Cc1ccccc1)C(=O)N(C)CCOCCOCC(=O)OC)C(C)C)C(C)C)C(C)C ({Oct(7)enoyl}-[NMeV][NMeV][NMeV][NMeA][NMeF]-X6) | – | 3.5 µM | – | –
14 | C=CCCCCCC(=O)N(C)[C@H](C(=O)N(C)[C@H](C(=O)N(C)[C@H](C(=O)N(C)[C@@H](C)C(=O)N(C)[C@@H](Cc1ccccc1)C(=O)NCCOCCOCCNC(=O)CCCC[C@@H]1SC[C@@H]2NC(=O)N[C@@H]21)C(C)C)C(C)C)C(C)C ({Oct(7)enoyl}-[NMeV][NMeV][NMeV][NMeA][NMeF]-{NH(CH2CH2O)2CH2CH2NHBiotin}) | – | – | – | IC50 (Leishmania donovani): 9.9 µM
15 | C=CCCCCCC(=O)N(C)[C@H](C(=O)N(C)[C@H](C(=O)N(C)[C@H](C(=O)N(C)[C@@H](C)C(=O)N(C)[C@@H](Cc1ccccc1)C(=O)N(C)CCOCCOCC(=O)NCCNC(=O)Cc1cc(=O)oc2cc(N(C)C)ccc12)C(C)C)C(C)C)C(C)C ({Oct(7)enoyl}-[NMeV][NMeV][NMeV][NMeA][NMeF][NMeAEEA]-{Ethylenediamine-X2}) | – | – | – | Drug uptake (Danio rerio [9]): Active; Drug uptake [10]: Not Active; Drug uptake [1]: Active; Drug uptake [2]: Active; Drug uptake (Danio rerio [3]): Active
16 | C#CCCCCCC(=O)N(C)[C@H](C(=O)N(C)[C@H](C(=O)N(C)[C@H](C(=O)N(C)[C@@H](C)C(=O)N(C)[C@@H](Cc1ccccc1)C(=O)N(C)C)C(C)C)C(C)C)C(C)C ({Oct(7)ynoyl}-[NMeV][NMeV][NMeV][NMeA][NMeF]-NMe2) | 159 µM | 0.6 µM | 270 | –
17 | C#CCCCCCC(=O)N(C)[C@H](C(=O)N(C)[C@H](C(=O)N(C)[C@H](C(=O)N(C)[C@@H](C)C(=O)N(C)[C@@H](Cc1ccccc1)C(=O)O)C(C)C)C(C)C)C(C)C ({Oct(7)ynoyl}-[NMeV][NMeV][NMeV][NMeA][NMeF]-OH) | > 68.9 µM | 10.3 µM | > 6.7 | –
18 | C#CCCCCCC(=O)N(C)[C@H](C(=O)N(C)[C@H](C(=O)N(C)[C@H](C(=O)N(C)[C@@H](C)C(=O)N(C)[C@@H](Cc1ccccc1)C(=O)OC)C(C)C)C(C)C)C(C)C ({Oct(7)ynoyl}-[NMeV][NMeV][NMeV][NMeA][NMeF]-OMe) | 27 µM | 0.6 µM | 45 | –
19 | CC(=O)CCCC[C@@H](C)C(=O)N(C)[C@H](C(=O)N(C)[C@H](C(=O)N[C@H](C(=O)N(C)[C@@H](C)C(=O)N(C)[C@@H](Cc1ccccc1)C(N)=O)C(C)C)C(C)C)C(C)C [ALMIRAMIDE A] (X4-[NMeV][NMeV]V[NMeA][NMeF]-NH2) | 113 µM | – | – | –
20 | C#CCCCC[C@@H](C)C(=O)N(C)[C@H](C(=O)N(C)[C@H](C(=O)N[C@H](C(=O)N(C)[C@@H](C)C(=O)N(C)[C@@H](Cc1ccccc1)C(N)=O)C(C)C)C(C)C)C(C)C [ALMIRAMIDE B] ({Oct7ynoyl(2R-Me)}-[NMeV][NMeV]V[NMeA][NMeF]-NH2) | 52.3 µM | 6 µM | 8.7 | –
21 | C=CCCCC[C@@H](C)C(=O)N(C)[C@H](C(=O)N(C)[C@H](C(=O)N[C@H](C(=O)N(C)[C@@H](C)C(=O)N(C)[C@@H](Cc1ccccc1)C(N)=O)C(C)C)C(C)C)C(C)C [ALMIRAMIDE C] ({Octanoyl(2R-Me,7,8-dehydro)}-[NMeV][NMeV]V[NMeA][NMeF]-NH2) | 33.1 µM | 3 µM | 11 | –
22 | NCCCC(N)(C(=O)O)C(F)F (stereo not given) [EFLORNITHINE] | – | – | – | IC50 (Trypanosoma brucei): 59 µM
23 | Nc1nc(N)nc(Nc2ccc([As]3SCC(CO)S3)cc2)n1 (stereo not given) [MELARSOPROL] | – | – | – | IC50 (Trypanosoma brucei): 0.01 µM
24 | N=C(N)c1ccc(OCCCCCOc2ccc(C(=N)N)cc2)cc1 [PENTAMIDINE] | – | – | – | IC50 (Trypanosoma brucei): 0.03 µM
25 | Cc1ccc(C(=O)Nc2ccc(S(=O)(=O)O)c3cc(S(=O)(=O)O)cc(S(=O)(=O)O)c23)cc1NC(=O)c1cccc(NC(=O)Nc2cccc(C(=O)Nc3cc(C(=O)Nc4ccc(S(=O)(=O)O)c5cc(S(=O)(=O)O)cc(S(=O)(=O)O)c45)ccc3C)c2)c1 [SURAMIN] | – | – | – | IC50 (Trypanosoma brucei): 1.4 µM
